Data taken from ChEMBL document CHEMBL1128448, “Synthesis and antifungal activity of new azole derivatives containing an N-acylmorpholine ring” (1995).
Converted amounts (≈) assume the structure as drawn.

Legend:
Aspergillus fumigatus [1] = assay: In vivo evaluation of minimum inhibitory concentration against Aspergillus fumigatus 33; format: functional; conditions: in the assay text read “In vitro” for “In vivo”
In short: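 Agar dilution MIC. Inocula were 10^5 cfu/mL; 10 µL was spotted onto Kimmig's agar with 0.5% glycerol containing twofold drug dilutions (80 to 0.025 µg/mL). Drug stocks were 800 µg/mL in 50% ethanol. Plates were incubated at 25 °C, 48 h for yeasts and 120 h for molds and dermatophytes.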

Aspergillus niger = assay: In vitro evaluation of minimum inhibitory concentration against Aspergillus niger 18; format: functional; conditions: Aspergillus niger; read-out: MIC
In short: (§1)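 Stocks are 800 μg/mL in 50% ethanol. Each plate gets 10 μL of inoculum at 10^5 cfu/mL. Incubation at 25 °C, 48 h for yeasts and 120 h for dermatophytes and molds. Organisms are ATCC strains or clinical isolates.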

Candida albicans [2] = assay: In vitro evaluation of minimum inhibitory concentration against Candida albicans 76; format: functional; in short: as §1
Candida albicans [3] = assay: In vivo evaluation of minimum inhibitory concentration against Candida albicans 406; format: functional
In short: (§2)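 Broth macrodilution MIC following NCCLS M27-P, in RPMI-1640 buffered with 0.165 M MOPS. Fluconazole was dissolved in water and other drugs in DMSO. C. parapsilosis ATCC 22019 served as the reference strain in every run. MIC was the lowest concentration giving turbidity at or below the 80% inhibition standard.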

Candida albicans [4] = assay: In vivo evaluation of minimum inhibitory concentration against Candida albicans 60; format: functional; in short: as §2
[5] = test system: Meyerozyma guilliermondii; assay: In vitro evaluation of minimum inhibitory concentration against Candida guilliermondii 26; format: functional; conditions: Meyerozyma guilliermondii; read-out: MIC; in short: as §1
Pichia kudriavzevii = assay: In vitro evaluation of minimum inhibitory concentration against Candida krusei 70; format: functional; conditions: Pichia kudriavzevii; read-out: MIC; in short: as §1
Candida parapsilosis = assay: In vitro evaluation of minimum inhibitory concentration against Candida parapsilosis 61; format: functional; in short: as §1
Candida tropicalis = assay: In vitro evaluation of minimum inhibitory concentration against Candida tropicalis 2.11; format: functional; conditions: Candida tropicalis; read-out: MIC; in short: as §1
Mus sp. [6] = assay: In vivo evaluation of % survival rate after peroral administration on 3rd day at dose 2.5 mg/kg; format: functional; conditions: Mus sp., po
Mus sp. [7] = assay: In vivo evaluation of % survival rate after peroral administration on 5th day at dose 2.5 mg/kg; format: functional; conditions: Mus sp., po
Mus sp. [8] = assay: In vivo evaluation of % survival rate after peroral administration on 7th day at dose 2.5 mg/kg; format: functional; conditions: Mus sp., po
Mus sp. [9] = assay: In vivo evaluation of % survival rate after peroral administration on 9th day at dose 2.5 mg/kg; format: functional; conditions: Mus sp., po
Microsporum canis = assay: In vitro evaluation of minimum inhibitory concentration against Microsporum canis 47; format: functional; in short: as §1
Nannizzia gypsea = assay: In vitro evaluation of minimum inhibitory concentration against Microsporum gypseum 22; format: functional; in short: as §1
Nakaseomyces glabratus = assay: In vitro evaluation of minimum inhibitory concentration against Torulopsis glabrata 78; format: functional; in short: as §1
Trichophyton benhamiae = assay: In vitro evaluation of minimum inhibitory concentration against Trichophyton mentagrophytes 23; format: functional, Arthroderma benhamiae; in short: as §1
Trichophyton rubrum = assay: In vitro evaluation of minimum inhibitory concentration against Trichophyton rubrum 90; format: functional; in short: as §1
Rhodotorula mucilaginosa = assay: In vitro evaluation of minimum inhibitory concentration against Rhodotorula rubra 16; format: functional; in short: as §1
Kluyveromyces marxianus [10] = assay: In vitro evaluation of minimum inhibitory concentration against Candida pseudotropicalis 13; format: functional; in short: as §1
Aspergillus flavus = assay: In vitro evaluation of minimum inhibitory concentration against Aspergillus flavus 19; format: functional; conditions: Aspergillus flavus; read-out: MIC; in short: as §1
Aspergillus fumigatus [11] = assay: In vitro evaluation of minimum inhibitory concentration against Aspergillus fumigatus 33; format: functional; in short: as §1
Mus sp. [12] = assay: In vivo evaluation of % survival rate after peroral administration on 3rd day at dose 1 mg/kg; format: functional; conditions: for Survival: route oral, 1 mg/kg
Mus sp. [13] = assay: In vivo evaluation of % survival rate after peroral administration on 5th day at dose 1 mg/kg; format: functional; conditions: route oral, 1 mg/kg
Mus sp. [14] = assay: In vivo evaluation of % survival rate after peroral administration on 7th day at dose 1 mg/kg; format: functional; conditions: route oral, 1 mg/kg
Mus sp. [15] = assay: In vivo evaluation of % survival rate after peroral administration on 9th day at dose 1 mg/kg; format: functional; conditions: route oral, 1 mg/kg
Rattus norvegicus [16] = assay: In vivo evaluation of antifungal activity against vaginal candidosis in rat at dose 0.25 mg/kg on 10th day; format: functional
In short: (§3)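 Groups of 10 female Wistar rats given estradiol 25 mg/kg sc on day -5, infected intravaginally with C. albicans by sterile swab on day 0; infection confirmed on day 3 by swab culture (TSB, then Sabouraud agar). Oral dosing once daily on days 3, 4, 5; vehicle controls. Vaginal swabs cultured on days 10 and 15; read-out % cured (culture-negative).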

Rattus norvegicus [17] = assay: In vivo evaluation of antifungal activity against vaginal candidosis in rat at dose 0.5 mg/kg on 10th day; format: functional
In short: (§4)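 Female Wistar rats, 10 per group, received estradiol 25 mg/kg sc on day -5. On day 0 they were infected intravaginally with C. albicans by sterile swab. Infection was confirmed on day 3 by culturing the swab in TSB and then on Sabouraud agar. Oral dosing was once daily on days 3, 4 and 5; controls got vehicle only. Vaginal swabs taken on days 10 and 15 were cultured and read the next day.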

Rattus norvegicus [18] = assay: In vivo evaluation of antifungal activity against vaginal candidosis in rat at dose 0.5 mg/kg on 15th day; format: functional; in short: as §4
Rattus norvegicus [19] = assay: In vivo evaluation of antifungal activity against vaginal candidosis in rat at dose 0.25 mg/kg on 15th day; format: functional; in short: as §3
Kluyveromyces marxianus [20] = assay: In vivo Evaluation of minimum inhibitory concentration against Candida pseudotropicalis 13; format: functional; in short: as §1
Mus sp. [21] = assay: In vivo evaluation of % survival rate after peroral administration on 3rd day at dose 0.5 mg/kg; format: functional; conditions: route oral
Mus sp. [22] = assay: In vivo evaluation of % survival rate after peroral administration on 5th day at dose 0.5 mg/kg; format: functional; conditions: route oral
Mus musculus = assay: In vivo evaluation of % survival rate after peroral administration on 7th day at dose 0.5 mg/kg; format: functional; conditions: route oral, 0.5 mg/kg
Mus sp. [23] = assay: In vivo evaluation of % survival rate after peroral administration on 9th day at dose 0.5 mg/kg; format: functional; conditions: route oral, 0.5 mg/kg
Rattus norvegicus [24] = assay: In vivo evaluation of antifungal activity against vaginal candidosis in rat at dose 0.1 mg/kg on 10th day; format: functional
In short: (§5)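 Groups of 10 female Wistar rats given estradiol 25 mg/kg sc on day -5, then vaginally inoculated with C. albicans on day 0. Infection is confirmed by culture of day-3 swabs. Compound is dosed orally once daily on days 3–5; controls get vehicle. Cure is scored by culture of vaginal swabs taken on days 10 and 15.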

Rattus norvegicus [25] = assay: In vivo evaluation of antifungal activity against vaginal candidosis in rat at dose 0.1 mg/kg on 15th day; format: functional; in short: as §5
Rattus norvegicus [26] = assay: In vivo evaluation of antifungal activity in against vaginal candidosis in rat at dose 0.25 mg/kg on 10th day; format: functional; in short: as §3
Rattus norvegicus [27] = assay: In vivo evaluation of antifungal activity in against vaginal candidosis in rat at dose 0.25 mg/kg on 15th day; format: functional; in short: as §3
[28] = Candida albicans, read-out: MIC
[29] = Lodderomyces parapsilosis, read-out: MIC
[30] = Microsporum canis, read-out: MIC
[31] = Nannizzia gypsea, read-out: MIC
[32] = Nakaseomyces glabratus, read-out: MIC
[33] = Trichophyton benhamiae, read-out: MIC
[34] = Trichophyton rubrum, read-out: MIC
[35] = Rhodotorula mucilaginosa, read-out: MIC

Row | Compound | MIC (Aspergillus niger) [µg/mL] | MIC [5] [µg/mL] | MIC (Pichia kudriavzevii) [µg/mL] | MIC (Candida parapsilosis; [29]) [µg/mL] | MIC (Candida tropicalis) [µg/mL] | MIC (Microsporum canis; [30]) [µg/mL] | MIC (Nannizzia gypsea; [31]) [µg/mL] | MIC (Nakaseomyces glabratus; [32]) [µg/mL] | MIC (Trichophyton benhamiae; [33]) [µg/mL] | MIC (Trichophyton rubrum; [34]) [µg/mL] | MIC (Rhodotorula mucilaginosa; [35]) [µg/mL] | MIC (Aspergillus flavus) [µg/mL] | MIC (Candida albicans [2]) [µg/mL] | MIC (Candida albicans [4]) [µg/mL] | Survival (Mus sp. [12]) [%] | Survival (Mus sp. [13]) [%] | Survival (Mus sp. [14]) [%] | Survival (Mus sp. [15]) [%] | Cure rate (Rattus norvegicus [16]) [%] | Cure rate (Rattus norvegicus [17]) [%] | also measured
1 | C[C@H]1N(C(=O)c2ccc(C(F)(F)F)cc2)CC(=O)O[C@@]1(Cn1cncn1)c1ccc(C(F)(F)F)cc1 (racemic) | > 80 | > 80 | > 80 | > 80 | > 80 | > 80 | > 80 | > 80 | > 80 | > 80 | > 80 | > 80 |  |  |  |  |  |  |  |  | MIC (Aspergillus fumigatus [1]): > 80 µg/mL; MIC (Candida albicans [2]; [28]): > 80 µg/mL; MIC (Candida albicans [3]; [28]): > 80 µg/mL; MIC (Candida albicans [4]; [28]): > 80 µg/mL; survival at 2.5 mg/kg (Mus sp. [6]): 20%; survival at 2.5 mg/kg (Mus sp. [7]): 20%; survival at 2.5 mg/kg (Mus sp. [8]): 10%; survival at 2.5 mg/kg (Mus sp. [9]): 10%; MIC (Kluyveromyces marxianus [10]; Kluyveromyces marxianus, read-out: MIC): 80 µg/mL (≈ 156 µM)
2 | C[C@H]1N(C(=O)c2ccc(C(F)(F)F)cc2)CC(=O)O[C@@]1(Cn1cncn1)c1ccc(Cl)cc1Cl (stereo in doubt; (-)-32a) | > 80 | 80 (≈ 156 µM) | > 80 | 40 (≈ 77.9 µM) | 40 (≈ 77.9 µM) | > 80 | > 80 | > 80 | > 80 | > 80 | > 80 | > 80 | 20 (≈ 39 µM) | 10 (≈ 19.5 µM) | 100 | 100 | 70 | 10 | 70 | 80 | MIC (Aspergillus fumigatus [11]; Aspergillus fumigatus, read-out: MIC): > 80 µg/mL; MIC (Candida albicans [3]): 5 µg/mL (≈ 9.74 µM); Cure rate (Rattus norvegicus [18]): 100%; MIC (Kluyveromyces marxianus [10]): 10 µg/mL (≈ 19.5 µM); Cure rate (Rattus norvegicus [19]): 70%
3 | C[C@H]1N(C(=O)c2ccc(C(F)(F)F)cc2)CCO[C@@]1(Cn1cncn1)c1ccc(F)cc1F (stereo in doubt) | 40 (≈ 85.8 µM) |  | 80 (≈ 172 µM) |  | > 80 |  |  |  |  |  |  | > 80 |  |  |  | 100 | 100 | 100 |  |  | MIC (Aspergillus fumigatus [11]): 10 µg/mL (≈ 21.4 µM); MIC (Candida parapsilosis): 2.5 µg/mL (≈ 5.36 µM); MIC (Kluyveromyces marxianus [20]): 40 µg/mL (≈ 85.8 µM); survival at 0.5 mg/kg (Mus sp. [21]): 100%; survival at 1 mg/kg (Mus sp. [12]; Mus sp., po): 100%; survival at 0.5 mg/kg (Mus sp. [22]): 100%; Survival (Mus musculus): 100%; Survival (Mus sp. [23]): 100%; MIC (Microsporum canis): 10 µg/mL (≈ 21.4 µM); MIC (Nannizzia gypsea): 20 µg/mL (≈ 42.9 µM); Cure rate (Rattus norvegicus [24]): 10%; Cure rate (Rattus norvegicus [25]): 20%; Cure rate (Rattus norvegicus [26]): 40%; Cure rate (Rattus norvegicus [27]): 60%; MIC (Nakaseomyces glabratus): 40 µg/mL (≈ 85.8 µM); MIC (Trichophyton benhamiae): 10 µg/mL (≈ 21.4 µM); MIC (Trichophyton rubrum): 10 µg/mL (≈ 21.4 µM); MIC (Rhodotorula mucilaginosa): >80 µg/mL
4 | C[C@H]1N(C(=O)c2ccc(C(F)(F)F)cc2)CC(=O)O[C@@]1(Cn1cncn1)c1ccc(F)cc1F |  |  |  |  |  |  |  |  |  |  |  |  | 80 (≈ 167 µM) | 40 (≈ 83.3 µM) | 100 | 100 | 90 | 10 | 10 | 90 | Cure rate (Rattus norvegicus [18]): 90%; MIC (Kluyveromyces marxianus [10]): 80 µg/mL (≈ 167 µM); Cure rate (Rattus norvegicus [19]): 0%
